From ChEMBL document CHEMBL1154432, “Synthesis and pharmacological investigation of novel 4-(2-methylphenyl)-1-substituted-4H-[1,2,4]triazolo[4,3-a]quinazolin-5-ones as new class of H(1)-antihistaminic agents” (2008)

Tests used:
Mus musculus [1] = experiment: Sedative-hypnotic activity in Swiss Albino mouse assessed as CNS depression at 5 mg/kg, po after 1 hr; type: functional
How it was run: (§1)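 The basal motor activity score was recorded first. Compound was then given orally in 1% CMC, and scores were taken at 1, 2 and 3 h post-dose. % reduction in motor activity = [(A−B)/A]×100, with A the basal score and B the post-treatment score. Significance was tested by Student's t-test.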

Mus musculus [2] = experiment: Sedative-hypnotic activity in Swiss Albino mouse assessed as CNS depression at 5 mg/kg, po after 2 hrs; type: functional; how it was run: as §1
Mus musculus [3] = experiment: Sedative-hypnotic activity in Swiss Albino mouse assessed as CNS depression at 5 mg/kg, po after 3 hrs; type: functional; how it was run: as §1
Cavia porcellus [4] = experiment: Antihistaminic activity against Dunkin-Hartley guinea pig assessed as protection against histamine-induced bronchospasm at 10 mg/kg, po; type: functional
How it was run: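 Male Dunkin Hartley guinea pigs (250–300 g), fasted 12 h, six per group. Dosed orally in 1% CMC, then challenged with histamine aerosol (0.2% aqueous histamine acid chloride) sprayed from a pocket nebulizer into a closed cage. Preconvulsion onset time was recorded, and animals stable beyond 6 min counted as protected. Mean preconvulsion time vs control expressed as % protection.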

Cavia porcellus [5] = experiment: Antihistaminic activity against Dunkin-Hartley guinea pig assessed as protection against histamine-induced bronchospasm at 10 mg/kg, po

`Cc1ccccc1-n1c(=O)c2ccccc2n2c(CN3CCCCC3)nnc12` was tested, and the Activity (Mus musculus [1]) was 13%, the Activity (Mus musculus [2]) was 16% and the Activity (Mus musculus [3]) was 9%. It also gave an Activity (Cavia porcellus [4]) of 69.47%.
`Cc1ccccc1-n1c(=O)c2ccccc2n2cnnc12` gave an Activity (Mus musculus [1]) of 9%, an Activity (Mus musculus [2]) of 11% and an Activity (Mus musculus [3]) of 5%. It also gave an Activity (Cavia porcellus [4]) of 69.87%.
For `Cc1ccccc1-n1c(=O)c2ccccc2n2c(C)nnc12`, the Activity (Mus musculus [1]) was 11%, the Activity (Mus musculus [2]) was 14% and the Activity (Mus musculus [3]) was 8%. The Activity (Cavia porcellus [4]) was 72.45%.
`CCc1nnc2n(-c3ccccc3C)c(=O)c3ccccc3n12` gave an Activity (Mus musculus [1]) of 13%, an Activity (Mus musculus [2]) of 14% and an Activity (Mus musculus [3]) of 9%. The Activity (Cavia porcellus [4]) was 70.78%.
For `Cc1ccccc1-n1c(=O)c2ccccc2n2c(N3CCOCC3)nnc12`, the Activity (Mus musculus [1]) was 10%, the Activity (Mus musculus [2]) was 15% and the Activity (Mus musculus [3]) was 10%. For the same compound, the Activity (Cavia porcellus [4]) was 70.33%.
`CCCc1nnc2n(-c3ccccc3C)c(=O)c3ccccc3n12` showed an Activity (Mus musculus [1]) of 13%, an Activity (Mus musculus [2]) of 17% and an Activity (Mus musculus [3]) of 8%. The Activity (Cavia porcellus [4]) was 69.47%.
`Cc1ccccc1-n1c(=O)c2ccccc2n2c(CN3CCNCC3)nnc12` was tested, and the Activity (Mus musculus [1]) was 12%, the Activity (Mus musculus [2]) was 13% and the Activity (Mus musculus [3]) was 9%. It also gave an Activity (Cavia porcellus [4]) of 70.7%.
`CN(C)CCC(c1ccc(Cl)cc1)c1ccccn1.O=C(O)/C=C\C(=O)O` (centres undefined) [CHLORPHENIRAMINE MALEATE] showed an Activity (Mus musculus [1]) of 37%, an Activity (Mus musculus [2]) of 32% and an Activity (Mus musculus [3]) of 22%. It also gave an Activity (Cavia porcellus [5]) of 71%.
Compound `Cc1ccccc1-n1c(=O)c2ccccc2n2c(CN3CCN(C)CC3)nnc12` has an Activity (Mus musculus [1]) of 12%, an Activity (Mus musculus [2]) of 18% and an Activity (Mus musculus [3]) of 10%. For the same compound, the Activity (Cavia porcellus [4]) was 72.05%.
Compound `Cc1ccccc1-n1c(=O)c2ccccc2n2c(CCl)nnc12` has an Activity (Mus musculus [1]) of 8%, an Activity (Mus musculus [2]) of 13% and an Activity (Mus musculus [3]) of 4%. For the same compound, the Activity (Cavia porcellus [4]) was 68.56%.
In the case of `Cc1ccccc1-n1c(=O)c2ccccc2n2c(N3CCCC3)nnc12`, the Activity (Mus musculus [1]) was 10%, the Activity (Mus musculus [2]) was 14% and the Activity (Mus musculus [3]) was 7%. For the same compound, the Activity (Cavia porcellus [4]) was 68.81%.
